# Laboratory results as given in ChEMBL document CHEMBL1772938, “Optimization of 3-(phenylthio)quinolinium compounds against opportunistic fungal pathogens” (Eur J Med Chem, 2011).
# Assays:
# Cryptococcus neoformans [1] = assay: Antimicrobial activity against Cryptococcus neoformans ATCC 90113 by CLSI method; type: functional
# Method in brief: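 C. neoformans in Sabouraud dextrose broth, inoculum per the 0.5 McFarland standard. Saline serial dilutions of DMSO samples were tested in duplicate, with a final top concentration of 20 μg/mL. OD 630 nm was read before and after incubation. IC50 was derived from % growth versus concentration. MIC was judged visually as the lowest concentration with no detectable growth. Amphotericin B served as the drug control.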
# Candida albicans [2] = assay: Antimicrobial activity against Candida albicans ATCC 90028 by CLSI method; type: functional
# Method in brief: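 C. albicans inoculum was made to the 0.5 McFarland standard in Sabouraud dextrose broth or RPMI 1640. Samples came from DMSO stocks serially diluted in saline, in duplicate, starting at a final 20 μg/mL. Plates were read at OD 630 nm before and after incubation. IC50 came from the % growth versus concentration plot; MIC was the lowest concentration with no visible growth. Included: growth, solvent and blank controls, plus amphotericin B.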
# Aspergillus fumigatus [3] = assay: Antimicrobial activity against Aspergillus fumigatus ATCC 90906 by CLSI method; type: functional
# Method in brief: (§1)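 Modified CLSI broth microdilution. DMSO stocks were serially diluted in saline and run in duplicate. Inoculum was set by the 0.5 McFarland standard in YM broth for MIC, or in RPMI-1640 + 5% Alamar Blue for IC50. The top final concentration was 20 μg/mL. Fluorescence (544ex/590em) was read before and after incubation. IC50 was taken from % growth versus concentration; MIC was read visually as no blue-to-pink change.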
# Cryptococcus neoformans [4] = assay: Antimicrobial activity against Cryptococcus neoformans ATCC 90113 by alamar blue assay; type: functional, organism-based
# Candida albicans [5] = assay: Antimicrobial activity against Candida albicans ATCC 90028 by alamar blue assay; type: functional, organism-based
# Aspergillus fumigatus [6] = assay: Antimicrobial activity against Aspergillus fumigatus ATCC 90906 by alamar blue assay; type: functional, organism-based; method in brief: as §1
# Nakaseomyces glabratus [7] = assay: Antimicrobial activity against Candida glabrata ATCC 90030 by CLSI method; type: functional
# Method in brief: (§2)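 Modified CLSI microdilution. DMSO samples were serially diluted in saline and tested in duplicate against inoculum adjusted by the 0.5 McFarland standard. The final test range started at 20 μg/mL. Plates were read before and after incubation. IC50 came from % growth versus concentration; MIC was the lowest concentration without visible growth. Growth, solvent, blank and amphotericin B controls were on each plate.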
# Pichia kudriavzevii [8] = assay: Antimicrobial activity against Candida krusei ATCC 6258 by CLSI method; type: functional; method in brief: as §2
# Nakaseomyces glabratus [9] = assay: Antimicrobial activity against Candida glabrata ATCC 90030 by alamar blue assay; type: functional, organism-based
# Pichia kudriavzevii [10] = assay: Antimicrobial activity against Candida krusei ATCC 6258 by alamar blue assay; type: functional, organism-based
# [11] = Selectivity index, ratio of TC50 for african green monkey Vero cells to IC50 for Cryptococcus neoformans ATCC 90113; type: toxicity, cell-based; settings: read-out: Selectivity Index
# Vero = assay: Cytotoxicity against african green monkey Vero cells at 10 ug/ml after 48 hrs by neutral red assay; type: cell-based; settings: chlorocebus sabaeus
# Method in brief: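 VERO kidney cells were seeded at 25,000 cells/well and incubated 24 h. Samples were added up to 10 μg/mL and incubated a further 48 h. Viable cells were counted by neutral red uptake. IC50 came from growth-inhibition dose curves. Doxorubicin was the positive control and DMSO the vehicle control.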
Compound,MFC (Cryptococcus neoformans [1]) [µg/mL],MIC (Cryptococcus neoformans [1]) [µg/mL],MFC (Candida albicans [2]) [µg/mL],MIC (Candida albicans [2]) [µg/mL],MFC (Aspergillus fumigatus [3]) [µg/mL],MIC (Aspergillus fumigatus [3]) [µg/mL],IC50 (Cryptococcus neoformans [4]) [µg/mL],IC50 (Candida albicans [5]) [µg/mL],IC50 (Aspergillus fumigatus [6]) [µg/mL],MFC (Nakaseomyces glabratus [7]) [µg/mL],MIC (Nakaseomyces glabratus [7]) [µg/mL],MFC (Pichia kudriavzevii [8]) [µg/mL],MIC (Pichia kudriavzevii [8]) [µg/mL],IC50 (Nakaseomyces glabratus [9]) [µg/mL],IC50 (Pichia kudriavzevii [10]) [µg/mL],selectivity ratio [11],Activity (Vero)
FC(F)(F)c1ccccc1Sc1cc2ccccc2[n+](CCCCCC2CCCCC2)c1.[I-],1.3,0.6,2.5,2.5,5,5,0.3,1.1,1.8,10,5,1.3,1.3,3,1.1,> 33,Non-toxic
FC(F)(F)c1ccc(Sc2cc3ccccc3[n+](CCCCCC3CCCCC3)c2)cc1.[I-],0.6,0.6,2.5,2.5,> 20,2.5,0.3,0.8,1.7,10,10,5,2.5,4.7,1.3,> 33,Non-toxic
FC(F)(F)c1ccccc1Sc1cc2ccccc2[n+](CCCCCc2ccccc2)c1.[I-],10,5,> 20,> 20,> 20,> 20,2.2,12,6.9,–,–,–,–,–,–,–,Non-toxic
Brc1ccc(Sc2cc3ccccc3[n+](CCCCCc3ccccc3)c2)cc1.[I-],10,10,> 20,20,> 20,10,2,8.5,3.5,–,–,–,–,–,–,–,Non-toxic
N#Cc1ccc(Sc2cc3ccccc3[n+](CCCCCC3CCCCC3)c2)cc1.[I-],5,1.3,20,10,> 20,20,0.5,6.2,19,20,10,10,5,6.3,2.3,> 20,Non-toxic
Fc1ccc(Sc2cc3ccccc3[n+](CCCCCc3ccccc3)c2)cc1.[I-],> 20,20,> 20,> 20,> 20,20,15,> 20,9,–,–,–,–,–,–,–,Non-toxic
FC(F)(F)c1cccc(Sc2cc3ccccc3[n+](CCCCCC3CCCCC3)c2)c1.[I-],0.6,0.6,5,2.5,> 20,2.5,0.4,1.3,2.2,10,10,2.5,2.5,4.6,1.2,> 25,Non-toxic
Fc1cccc(Sc2cc3ccccc3[n+](CCCCCc3ccccc3)c2)c1.[I-],> 20,10,> 20,> 20,> 20,20,7,> 20,5,–,–,–,–,–,–,–,Non-toxic
N#Cc1cccc(Sc2cc3ccccc3[n+](CCCCCC3CCCCC3)c2)c1.[I-],5,1.3,20,20,> 20,20,0.7,6.7,19,20,20,10,5,13,1.4,> 14,Non-toxic
Fc1ccccc1Sc1cc2ccccc2[n+](CCCCCc2ccccc2)c1.[I-],> 20,20,> 20,> 20,> 20,20,9.5,> 20,9,–,–,–,–,–,–,–,Non-toxic
Oc1cccc(Sc2cc3ccccc3[n+](CCCCCC3CCCCC3)c2)c1.[I-],5,2.5,20,10,> 20,20,1.3,3.5,10,> 20,> 20,20,10,> 20,5.1,> 7.7,Non-toxic
Cc1ccccc1Sc1cc2ccccc2[n+](CCCCCc2ccccc2)c1.[I-],20,5,> 20,> 20,> 20,> 20,4,> 20,> 20,–,–,–,–,–,–,–,Non-toxic
Oc1ccc(Sc2cc3ccccc3[n+](CCCCCC3CCCCC3)c2)cc1.[I-],2.5,1.3,20,10,> 20,20,0.7,3.9,7.9,> 20,> 20,5,5,> 20,1.5,> 14,Non-toxic
